Results as given in ChEMBL document CHEMBL3864132, “Free fatty acid receptor 1 (GPR40) agonists containing spirocyclic periphery inspired by LY2881835” (Bioorg Med Chem, 2016).

How the values were obtained:
[1] = biological target: T1, Free fatty acid receptor 1 (Homo sapiens, UniProt O14842); experiment: Agonist activity at human FFA1 receptor expressed in CHO cells assessed as induction of Ca2+ flux by fluo-8 dye based FLIPR assay; type: functional, cell-based
Method in brief: (§1)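 CHO cells stably expressing human GPR40 seeded 24 h before assay, loaded 1 h with Fluo-8 calcium dye, read on FLIPR. Agonist response taken as maximum fluorescence change over baseline; concentration-response curves fitted for EC50. Efficacy expressed relative to GW9508 at 5 μM.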

[2] = Apparent permeability from apical to basolateral side in human Caco2 cells at 10 uM by HPLC-MS analysis; type: ADME, cell-based; conditions: Caco-2
Method in brief: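 Apical-to-basolateral transport across Caco-2 monolayers, integrity checked by TEER in every well. Compound at 10 μM, acceptor concentrations by HPLC-MS. Papp = (VA/(area × time)) × ([drug]acc/[drug]initial,donor), insert area 0.31 cm², in 10^-6 cm/s. Mean of n = 2.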

[3] = biological target: T1, Free fatty acid receptor 1; experiment: Agonist activity at human FFA1 receptor expressed in CHO cells assessed as induction of Ca2+ flux by fluo-8 dye based FLIPR assay relative to GW9508; type: functional, cell-based; method in brief: as §1
[4] = biological target: T2, Free fatty acid receptor 2 (Homo sapiens, UniProt O15552); experiment: Agonist activity at human FFA2 receptor expressed in CHO cells assessed as induction of Ca2+ flux by fluo-8 dye based FLIPR assay; type: functional, cell-based
T2 sequence (O15552 whole entry): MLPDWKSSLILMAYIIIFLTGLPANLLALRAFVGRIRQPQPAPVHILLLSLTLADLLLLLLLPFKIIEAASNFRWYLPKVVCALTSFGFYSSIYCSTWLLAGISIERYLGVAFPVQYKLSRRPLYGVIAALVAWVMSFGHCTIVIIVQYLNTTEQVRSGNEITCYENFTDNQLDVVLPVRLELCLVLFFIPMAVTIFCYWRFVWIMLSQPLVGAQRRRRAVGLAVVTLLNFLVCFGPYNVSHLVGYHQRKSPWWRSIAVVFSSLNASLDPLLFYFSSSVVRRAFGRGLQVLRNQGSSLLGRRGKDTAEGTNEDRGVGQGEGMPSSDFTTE
Method in brief: (§2)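 CHO lines stably expressing the respective receptor (GPR43, GPR41 or GPR120) used for specificity screening. Cells loaded 1 h with Fluo-8 calcium dye and read by FLIPR; maximum fluorescence change over baseline taken as agonist response.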

[5] = biological target: T3, Free fatty acid receptor 4 (Homo sapiens, UniProt Q5NUL3); experiment: Agonist activity at human FFA4 receptor expressed in CHO cells assessed as induction of Ca2+ flux by fluo-8 dye based FLIPR assay; type: functional, cell-based; method in brief: as §2
T3 sequence (Q5NUL3 whole entry): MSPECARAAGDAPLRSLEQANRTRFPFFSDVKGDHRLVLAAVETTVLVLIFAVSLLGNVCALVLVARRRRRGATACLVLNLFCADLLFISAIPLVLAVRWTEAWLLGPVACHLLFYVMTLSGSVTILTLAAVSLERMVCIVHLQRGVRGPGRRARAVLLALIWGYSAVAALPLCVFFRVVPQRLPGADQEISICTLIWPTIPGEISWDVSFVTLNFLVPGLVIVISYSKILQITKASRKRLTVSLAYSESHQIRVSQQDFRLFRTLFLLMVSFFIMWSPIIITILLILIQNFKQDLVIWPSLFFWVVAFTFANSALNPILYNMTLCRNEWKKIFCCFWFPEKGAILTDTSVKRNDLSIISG

[6] = Protein binding in human plasma at 1 uM after 5 hrs by HPLC-MS/MS analysis; type: ADME, cell-free; conditions: read-out: PPB (converted)
Method in brief: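 Equilibrium dialysis (12–14 kDa MWCO) of plasma spiked at 1 μM (1% solvent) against PBS pH 7.4, 5 h at 37°C with shaking, quadruplicates. Chambers matrix-matched, precipitated with acetonitrile and analysed by HPLC-MS/MS. Bound % = (1 − buffer/plasma peak area) × 100; recovery checked against undialyzed spiked plasma.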

[7] = biological target: T4, Free fatty acid receptor 3 (Homo sapiens, UniProt O14843); experiment: Agonist activity at human FFA3 receptor expressed in CHO cells assessed as induction of Ca2+ flux by fluo-8 dye based FLIPR assay; type: functional, cell-based; method in brief: as §2
T4 sequence (O14843 whole entry): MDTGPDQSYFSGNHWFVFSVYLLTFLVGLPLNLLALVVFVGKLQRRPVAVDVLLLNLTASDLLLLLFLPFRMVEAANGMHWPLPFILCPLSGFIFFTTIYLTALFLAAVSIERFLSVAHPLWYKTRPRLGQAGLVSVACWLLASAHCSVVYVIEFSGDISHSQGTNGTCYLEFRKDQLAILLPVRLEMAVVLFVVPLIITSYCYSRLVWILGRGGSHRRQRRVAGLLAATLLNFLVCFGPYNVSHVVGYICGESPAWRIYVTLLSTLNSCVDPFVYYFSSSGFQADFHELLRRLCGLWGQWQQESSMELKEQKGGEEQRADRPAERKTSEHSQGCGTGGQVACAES

[8] = Half life in BALB/c mouse liver microsomes at 2 uM by HPLC-MS analysis; type: ADME
Method in brief: (§3)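 Pooled liver microsomes from male BALB/c mice at 0.42 mg protein/ml in 100 mM potassium phosphate pH 7.4 with MgCl2, NADPH and a G6P/G6PDH regenerating system. Compound 2 μM (1.6% solvent), 37°C, five time points over 40 min, duplicates. Quenched in acetonitrile, analysed by HPLC-MS/MS. kel from ln(AUC) versus time; T1/2 = 0.693/kel; CLint scaled to incubation volume per mg microsomes.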

[9] = Kinetic aqueous solubility of the compound in PBS buffer […] at pH 7.4 after 2 hrs by UV-Visible spectrophotometric analysis; type: physicochemical; conditions: read-out: Kinetic_solubility
Method in brief: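 Equilibrated 2 h at 25°C with shaking, then filtered. Filtrates read by UV-Vis scan against 0–400 μM calibration curves in methanol/PBS.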

[10] = Intrinsic clearance in BALB/c mouse liver microsomes at 2 uM up to 40 mins by HPLC-MS analysis; type: ADME; method in brief: as §3
[11] = biological target: T1, Free fatty acid receptor 1; experiment: Agonist activity at FFA1 receptor (unknown origin)
Method in brief: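 Read-out on FLIPR as maximum fluorescence change over baseline. Dose-response testing gave EC50 from curve fitting. Efficacy is expressed as % of GW9508 reference agonist used at 5 μM.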

T1 sequence (O14842 whole entry): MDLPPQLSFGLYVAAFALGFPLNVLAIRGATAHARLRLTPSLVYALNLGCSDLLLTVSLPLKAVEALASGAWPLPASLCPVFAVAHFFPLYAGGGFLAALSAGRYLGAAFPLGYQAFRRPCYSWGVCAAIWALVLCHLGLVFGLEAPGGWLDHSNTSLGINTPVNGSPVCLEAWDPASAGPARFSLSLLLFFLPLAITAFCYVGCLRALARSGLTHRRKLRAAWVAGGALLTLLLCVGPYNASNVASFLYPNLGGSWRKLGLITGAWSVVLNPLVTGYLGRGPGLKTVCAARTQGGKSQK

## O=C(O)CCc1ccc(OCc2ccc(CN3CCC4(CC3)CC(Cc3cccc(F)c3)CCO4)cc2)cc1 (stereo not given)
[1]
  EC50: > 20 µM

## CC(C)NCC(O)COc1cccc2ccccc12 (stereo not given) [PROPRANOLOL]
[2]
  Papp A→B at 10 µM: 28 ×10⁻⁶ cm/s

## CCOC1CCOC2(CCN(Cc3ccc(COc4ccc(CCC(=O)O)cc4)cc3)CC2)C1 (stereo not given)
[1]
  EC50: > 20 µM

## C[C@]12CC[C@H]3[C@@H](CCC4=CC(=O)CC[C@@]43C)[C@@H]1CC[C@@H]2O [TESTOSTERONE]
[2]
  Papp A→B at 10 µM: 13.6 ×10⁻⁶ cm/s

## COc1ccc(CC2CCOC3(CCN(Cc4ccc(COc5ccc(CCC(=O)O)cc5)cc4)CC3)C2)cc1.Cl (stereo not given)
[1]
  EC50: 0.28 µM
[3]
  Emax: 100%
[2]
  Papp A→B at 10 µM: 15.8 ×10⁻⁶ cm/s
[4]
  EC50: > 10 µM
[5]
  EC50: > 10 µM
[6]
  fraction unbound at 5 h, 1 µM: 0.007
[7]
  EC50: > 10 µM
[8]
  half-life at 2 µM: 11.8 min
[9]
  solubility kinetic at 2 h: 42 µM
[10]
  CLint at 40 min, 2 µM: 141 µL/min/mg

## COCCc1noc(CC2CCOC3(CCN(Cc4ccc(COc5ccc(CCC(=O)O)cc5)cc4)CC3)C2)n1 (stereo not given)
[1]
  EC50: > 20 µM

## COC1CCOC2(CCN(Cc3ccc(COc4ccc(CCC(=O)O)cc4)cc3)CC2)C1 (stereo not given)
[1]
  EC50: > 20 µM

## O=C(O)CCc1ccc(OCc2ccc(CN3CCC4(CC3)CC(Cc3ccc(C(F)(F)F)cc3)CCO4)cc2)cc1 (stereo not given)
[1]
  EC50: 1.27 µM
[3]
  Emax: 74%

## O=C(O)CCc1ccc(OCc2ccc(CN3CCC4(CC3)CC(Cc3nc(-c5cccnc5)no3)CCO4)cc2)cc1 (stereo not given)
[1]
  EC50: > 20 µM

## CC#C[C@@H](CC(=O)O)c1ccc(OCc2ccc(CN3CCC4(C=Cc5ccccc54)CC3)cc2)cc1 [LY2881835]
[11]
  EC50: 0.233 µM

## Cc1ccc(CC2CCOC3(CCN(Cc4ccc(COc5ccc(CCC(=O)O)cc5)cc4)CC3)C2)cc1.Cl (stereo not given)
[1]
  EC50: 0.077 µM
[3]
  Emax: 74%
[2]
  Papp A→B at 10 µM: 10.4 ×10⁻⁶ cm/s
[4]
  EC50: > 10 µM
[5]
  EC50: > 10 µM
[6]
  fraction unbound at 5 h, 1 µM: 0.002
[7]
  EC50: > 10 µM
[8]
  half-life at 2 µM: 9.6 min
[9]
  solubility kinetic at 2 h: 69 µM
[10]
  CLint at 40 min, 2 µM: 173 µL/min/mg
